From ChEMBL document CHEMBL1126550, “Nanomolar-affinity, non-peptide oxytocin receptor antagonists” (J Med Chem, 1993)

Assays:
[1] = target: T1, Oxytocin receptor (Rattus norvegicus, UniProt P70536); test: Inhibition of radioligand [3H]oxytocin binding at the oxytocin (OT) receptor in rat uterine tissue
T1 sequence (P70536 whole entry): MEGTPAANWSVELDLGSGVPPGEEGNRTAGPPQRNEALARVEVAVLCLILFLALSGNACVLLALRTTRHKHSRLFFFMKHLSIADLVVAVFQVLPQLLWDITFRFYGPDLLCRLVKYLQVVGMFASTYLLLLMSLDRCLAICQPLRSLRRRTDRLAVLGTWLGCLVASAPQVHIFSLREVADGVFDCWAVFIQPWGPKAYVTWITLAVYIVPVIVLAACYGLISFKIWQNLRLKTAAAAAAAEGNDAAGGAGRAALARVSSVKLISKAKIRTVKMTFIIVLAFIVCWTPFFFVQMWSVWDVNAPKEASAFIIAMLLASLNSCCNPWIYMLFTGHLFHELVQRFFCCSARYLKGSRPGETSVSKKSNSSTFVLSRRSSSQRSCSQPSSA
How it was run: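 Uteri taken from rats given diethylstilbestrol dipropionate (0.3 mg/kg ip, 18–24 h before), crude membranes. 1 nM [3H]OT (30–60 Ci/mmol), equilibrium 60 min at 22 °C in 50 mM Tris-HCl, 5 mM MgCl2, 0.1% BSA, pH 7.4. Nonspecific binding with 1 mM unlabeled OT. Filtered on glass fiber. Initial single-concentration screen, then IC50 from seven concentrations by linear regression.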

[2] = target: Vasopressin V2 receptor (Rattus norvegicus, UniProt Q00788); test: Inhibition of radioligand [3H]-AVP binding to the vasopressin V2 receptor in rat kidney tissue
How it was run: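 [3H]AVP (80–90 Ci/mmol) at 2 nM competed on crude membranes from male rat kidney medulla (V2 sites). Equilibrium 30 min at 30 °C in 100 mM Tris-HCl, 5 mM MgCl2, 0.1% BSA, 50 μM PMSF, 50 μg/mL bacitracin, pH 8.0. Nonspecific binding with 10 μM unlabeled AVP. Glass-fiber filtration. IC50 by linear regression of % inhibition vs log concentration, seven concentrations.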

[3] = target: Vasopressin V1 receptor (Rattus norvegicus, UniProt P48974+P30560); test: Inhibition of radioligand [3H]AVP binding to the vasopressin V1 receptor in rat liver tissue
How it was run: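 Crude membranes from male rat liver (V1 sites) competed with 1 nM [3H]AVP (80–90 Ci/mmol). Equilibrium 30 min, 30 °C, buffer 100 mM Tris-HCl, 5 mM MgCl2, 0.1% BSA, 50 μM PMSF, 50 μg/mL bacitracin, pH 8.0. 10 μM unlabeled AVP for nonspecific binding. Filtration through glass-fiber filters. IC50 from linear regression over seven concentrations.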

Chain of Vasopressin V2 receptor (Q00788 whole entry): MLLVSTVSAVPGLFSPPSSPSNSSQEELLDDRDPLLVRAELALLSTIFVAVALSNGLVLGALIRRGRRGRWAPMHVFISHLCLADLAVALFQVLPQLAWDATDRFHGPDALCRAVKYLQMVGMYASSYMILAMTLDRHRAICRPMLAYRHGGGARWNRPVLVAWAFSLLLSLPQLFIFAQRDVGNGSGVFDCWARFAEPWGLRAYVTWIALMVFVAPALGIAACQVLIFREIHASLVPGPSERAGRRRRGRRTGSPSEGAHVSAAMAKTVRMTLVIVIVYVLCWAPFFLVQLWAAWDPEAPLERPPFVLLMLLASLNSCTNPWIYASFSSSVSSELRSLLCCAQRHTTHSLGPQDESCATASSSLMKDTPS

SMILES	IC50 [1] [nM]	IC50 [2] [nM]	IC50 [3] [nM]
CC1(C)[C@@H]2CC[C@@]1(CS(=O)(=O)N1CCC3(CCc4ccccc43)CC1)[C@@H](NC(=O)CCN)C2	140	9600	1000
CNC1CCN([C@H]2C[C@H]3CC[C@]2(CS(=O)(=O)N2CCC4(CCc5ccccc54)CC2)C3(C)C)C1=O (stereo not given in full)	210	12000	4700
CC1(C)[C@@H]2CC[C@@]1(CS(=O)(=O)N1CCC3(CCc4ccccc43)CC1)[C@@H](NC(=O)CCc1c[nH]cn1)C2	94	21000	5800
CCC(C(=O)N[C@H]1C[C@H]2CC[C@]1(CS(=O)(=O)N1CCC3(CCc4ccccc43)CC1)C2(C)C)c1c[nH]cn1 (stereo not given in full)	170	15000	4000
CC1(C)[C@@H]2CC[C@@]1(CS(=O)(=O)N1CCC3(CCc4ccccc43)CC1)[C@@H](N1C(=O)CCC1C(=O)O)C2 (stereo not given in full)	270	> 3000	> 3000
CC1(C)[C@@H]2CC[C@@]1(CS(=O)(=O)N1CCC3(C=Cc4ccccc43)CC1)[C@@](O)(CCNC(=O)CC1CN3CCC1CC3)C2 (stereo not given in full)	100	6200	640
CC1(C)[C@@H]2CC[C@@]1(CS(=O)(=O)N1CCC3(CCc4ccccc43)CC1)[C@@H](NC(=O)Cc1ccccn1)C2	95	6500	3900
CC1(C)[C@@H]2CC[C@@]1(CS(=O)(=O)N1CCC3(CCc4ccccc43)CC1)[C@@H](NC(=O)C1CN3CCC1CC3)C2 (stereo not given in full)	29	5500	530
CC1(C)[C@@H]2CC[C@@]1(CS(=O)(=O)N1CCC3(CCc4ccccc43)CC1)[C@@H](NC(=O)CCc1ccccc1)C2	530	> 10000	10000
CC(=O)N[C@H]1C[C@H]2CC[C@]1(CS(=O)(=O)N1CCC3(CCc4ccccc43)CC1)C2(C)C	390	26000	7600
CC1(C)[C@@H]2CC[C@@]1(CS(=O)(=O)N1CCC3(C=Cc4ccccc43)CC1)[C@@](O)(CNC(=O)c1ccncc1)C2	180	10000	1200
CC1(C)[C@@H]2CC[C@@]1(CS(=O)(=O)N1CCC3(CCc4ccccc43)CC1)[C@@H](NC(=O)CCCc1ccccc1)C2	570	> 10000	> 1000
CC(=O)NC[C@@]1(O)C[C@H]2CC[C@]1(CS(=O)(=O)N1CCC3(C=Cc4ccccc43)CC1)C2(C)C	130	10000	> 1000
CC(=O)N[C@@H]1C[C@H]2CC[C@]1(CS(=O)(=O)N1CCC3(CCc4ccccc43)CC1)C2(C)C	1200	> 10000	10000
CC1(C)[C@@H]2CC[C@@]1(CS(=O)(=O)N1CCC3(CCc4ccccc43)CC1)[C@@H](NC(=O)c1ccccc1)C2	1000	> 10000	10000
CC1(C)[C@@H]2CC[C@@]1(CS(=O)(=O)N1CCC3(C=Cc4ccccc43)CC1)C(=O)C2	1800	> 10000	> 10000
CC1(C)[C@@H]2CC[C@@]1(CS(=O)(=O)N1CCC3(CCc4ccccc43)CC1)[C@@H](NC(=O)CCn1ccnc1)C2	140	> 3000	> 3000
COC(=O)CNC(=O)N[C@H]1C[C@H]2CC[C@]1(CS(=O)(=O)N1CCC3(CCc4ccccc43)CC1)C2(C)C	160	> 3000	> 3000

Results, then the molecule that gave them:

IC50 [1] [nM]	IC50 [2] [nM]	IC50 [3] [nM]	SMILES
43	4900	290	CC(C)[C@H](N)C(=O)NC[C@@]1(O)C[C@H]2CC[C@]1(CS(=O)(=O)N1CCC3(C=Cc4ccccc43)CC1)C2(C)C
92	4200	1200	CC(C)CC1NC(=O)N([C@H]2C[C@H]3CC[C@]2(CS(=O)(=O)N2CCC4(CCc5ccccc54)CC2)C3(C)C)C1=O (stereo not given in full)
12	5100	2300	CC1(C)[C@@H]2CC[C@@]1(CS(=O)(=O)N1CCC3(CCc4ccccc43)CC1)[C@@H](NC(=O)[C@H](N)CCC(N)=O)C2
35	2100	490	CC1(C)[C@@H]2CC[C@@]1(CS(=O)(=O)N1CCC3(CCc4ccccc43)CC1)[C@@H](N1C(=O)NC(CN)C1=O)C2 (stereo not given in full)
49	2600	1000	CC1(C)[C@@H]2CC[C@@]1(CS(=O)(=O)N1CCC3(C=Cc4ccccc43)CC1)[C@@](O)(CCNC(=O)C1=CCC(=O)N=C1)C2
55	7900	2800	CC1(C)[C@@H]2CC[C@@]1(CS(=O)(=O)N1CCC3(CCc4ccccc43)CC1)[C@@H](NC(=O)[C@@H](N)CCC(N)=O)C2
61	3000	> 300	CN(C)CC(=O)NCC(=O)N[C@H]1C[C@H]2CC[C@]1(CS(=O)(=O)N1CCC3(CCc4ccccc43)CC1)C2(C)C
12	2400	890	CC1(C)[C@@H]2CC[C@@]1(CS(=O)(=O)N1CCC3(CCc4ccccc43)CC1)[C@@H](NC(=O)[C@@H](N)CCS(C)(=O)=O)C2
35	5100	480	CC1(C)[C@@H]2CC[C@@]1(CS(=O)(=O)N1CCC3(C=Cc4ccccc43)CC1)[C@@](O)(CNC(=O)Cc1ccncc1)C2
60	5500	1700	CC1(C)[C@@H]2CC[C@@]1(CS(=O)(=O)N1CCC3(CCc4ccccc43)CC1)[C@@H](N1CCC(N)C1=O)C2 (stereo not given in full)
30	2500	1600	CC1(C)[C@@H]2CC[C@@]1(CS(=O)(=O)N1CCC3(CCc4ccccc43)CC1)[C@@H](N1C(=O)CC(CC(=O)O)C1=O)C2 (stereo not given in full)
18	2100	1100	CC1(C)[C@@H]2CC[C@@]1(CS(=O)(=O)N1CCC3(CCc4ccccc43)CC1)[C@@H](N1C(=O)CNC1=O)C2
50	4100	1900	CC1(C)[C@@H]2CC[C@@]1(CS(=O)(=O)N1CCC3(CCc4ccccc43)CC1)[C@@H](N1C(=O)NC(CC(=O)O)C1=O)C2 (stereo not given in full)
1.7	620	1900	Cn1cnc(CC(=O)N[C@@H](CCC(N)=O)C(=O)N[C@H]2C[C@H]3CC[C@]2(CS(=O)(=O)N2CCC4(CCc5ccccc54)CC2)C3(C)C)c1
4.2	1700	530	CC1(C)[C@@H]2CC[C@@]1(CS(=O)(=O)N1CCC3(CCc4ccccc43)CC1)[C@@H](N1C(=O)CN(CC#N)C1=O)C2
46	6500	1400	CC1(C)[C@@H]2CC[C@@]1(CS(=O)(=O)N1CCC3(CCc4ccccc43)CC1)[C@@H](NC(=O)C(N)CCC#N)C2 (stereo not given in full)
6	650	320	Cn1cnc(CC(=O)N(CCS(C)(=O)=O)[C@H]2C[C@H]3CC[C@]2(CS(=O)(=O)N2CCC4(CCc5ccccc54)CC2)C3(C)C)c1
5.9	740	500	CC1(C)[C@@H]2CC[C@@]1(CS(=O)(=O)N1CCC3(CCc4ccccc43)CC1)[C@@H](N1C(=O)CN(CC(=O)Nc3ncc[nH]3)C1=O)C2
38	6700	4000	CC1(C)[C@@H]2CC[C@@]1(CS(=O)(=O)N1CCC3(CCc4ccccc43)CC1)[C@@H](NC(=O)C(N)CCS(N)(=O)=O)C2 (stereo not given in full)
45	5500	1500	CC1(C)[C@@H]2CC[C@@]1(CS(=O)(=O)N1CCC3(CCc4ccccc43)CC1)[C@@H](NC(=O)[C@H](N)Cc1c[nH]cn1)C2
49	3400	1700	CN(C)[C@H](Cc1c[nH]cn1)C(=O)N[C@H]1C[C@H]2CC[C@]1(CS(=O)(=O)N1CCC3(CCc4ccccc43)CC1)C2(C)C
90	> 3000	> 300	CC1(C)[C@@H]2CC[C@@]1(CS(=O)(=O)N1CCC3(C=Cc4ccccc43)CC1)[C@@](O)(CCNC(=O)Cc1c[nH]cn1)C2
